This is an account of results in ChEMBL document CHEMBL5108036, “A concise SAR-analysis of antimicrobial cationic amphipathic barbiturates for an improved activity-toxicity profile” (Eur J Med Chem, 2022).

Data set [1] relates to Staphylococcus aureus. Kind of data set: Antibacterial activity against Staphylococcus aureus ATCC 9144 incubated for 48 hrs and measured by broth microdilution assay. The format is functional. Summed up: (§1)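 MICs in µg/mL were measured against the reference strains S. aureus ATCC 9144, B. subtilis 168, E. coli ATCC 25922 and P. aeruginosa ATCC 27853. Compounds were tested as di-TFA salts.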

Data set [2] relates to Bacillus subtilis. The data set is described as follows: Antibacterial activity against Bacillus subtilis 168 incubated for 48 hrs and measured by broth microdilution assay. It is filed as functional. The essentials: as §1
(Dilution methods test growth across graded concentrations, often in twofold steps.)

The test system of data set [3] is Escherichia coli. The data set is described as follows: Antibacterial activity against Escherichia coli ATCC 25922 incubated for 48 hrs and measured by broth microdilution assay. The format is functional. Summed up: as §1
Data set [4] deals with Pseudomonas aeruginosa. Kind of data set: Antibacterial activity against Pseudomonas aeruginosa ATCC 27853 incubated for 48 hrs and measured by broth microdilution assay. The format is functional. The essentials:
as §1

Data set [5] is described as follows: Hemolytic activity in human RBC measured after 1 hr by microplate reader method. The following applies: human, human red blood cells (erythrocytes). It is filed as toxicity, cell-based, Erythrocyte. Summed up:
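Human red blood cell lysis was used as the cytotoxicity read-out, expressed as EC50 in µg/mL. The highest concentration tested was 500 µM. Compounds were tested as di-TFA salts.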

One may read the MIC as the lowest concentration that inhibits growth of the organism. Read a low MIC as inhibition by little substance. What is called EC50 is the concentration giving half of the maximal effect. A high value points to lower potency in that assay. On to `N[C@H]1C[C@H](N2C(=O)N([C@H]3C[C@H](N)C3)C(=O)C(Cc3cc(Br)cc(Br)c3)(Cc3cc(Br)cc(Br)c3)C2=O)C1.O=C(O)C(F)(F)F.O=C(O)C(F)(F)F`, for which the minimum inhibitory concentration (MIC) in data set [1] worked out at 4 µg/mL; in data set [2], 4 µg/mL; in data set [3], 4 µg/mL; in data set [4], 8 µg/mL. The EC50 at 1 h in data set [5] stood at 93 µg/mL.
Regarding `NCCCCN1C(=O)N(CCCCN)C(=O)C(Cc2cc(Br)cc(Br)c2)(Cc2cc(C(F)(F)F)cc(C(F)(F)F)c2)C1=O.O=C(O)C(F)(F)F.O=C(O)C(F)(F)F`, the MIC in data set [1] is 8 µg/mL; in data set [2], 2 µg/mL; in data set [3], 8 µg/mL; in data set [4] it was 8 µg/mL. Further, in data set [5], the EC50 at 1 h was found to be 93 µg/mL.
As to `CCCCCCC1(CCCCCC)C(=O)N(CCCCNC(=N)N)C(=O)N(CCCCNC(=N)N)C1=O.O=C(O)C(F)(F)F.O=C(O)C(F)(F)F`, the MIC in data set [1] amounted to 2 µg/mL; in data set [2], 2 µg/mL; in data set [3] it was 4 µg/mL; in data set [4], 16 µg/mL. The same compound returned an EC50 at 1 h in data set [5] of 143 µg/mL.
On to `N=C(N)N[C@H]1CC[C@@H](N2C(=O)N([C@H]3CC[C@@H](NC(=N)N)CC3)C(=O)C(Cc3cc(Br)cc(Br)c3)(Cc3cc(Br)cc(Br)c3)C2=O)CC1.O=C(O)C(F)(F)F.O=C(O)C(F)(F)F`, for which the MIC turned out to be 2 µg/mL in data set [1], 1 µg/mL in data set [2], 4 µg/mL in data set [3] and 4 µg/mL in data set [4]. The same compound registered an EC50 at 1 h in data set [5] of 30 µg/mL.
Turning to `CCCCCCC1(CCCCCC)C(=O)N(CCCCN)C(=O)N(CCCCN)C1=O.O=C(O)C(F)(F)F.O=C(O)C(F)(F)F`, the MIC turned out to be 16 µg/mL in data set [1], 8 µg/mL in data set [2], 32 µg/mL in data set [3] and 64 µg/mL in data set [4]. Moreover, the EC50 at 1 h in data set [5] is > 333 µg/mL.
For `CCCCCCC1(Cc2cc(Br)cc(Br)c2)C(=O)N(CCCCN)C(=O)N(CCCCN)C1=O.O=C(O)C(F)(F)F.O=C(O)C(F)(F)F`, in that order: 4 µg/mL, 4 µg/mL, 16 µg/mL, 16 µg/mL and 144 µg/mL.
For `N=C(N)NCCCCN1C(=O)N(CCCCNC(=N)N)C(=O)C(Cc2cc(Br)cc(Br)c2)(Cc2cc(C(F)(F)F)cc(C(F)(F)F)c2)C1=O.O=C(O)C(F)(F)F.O=C(O)C(F)(F)F` (stereo not given), in that order: 2 µg/mL, 2 µg/mL, 2 µg/mL, 4 µg/mL and 36 µg/mL.
For `CNCCCCN1C(=O)N(CCCCNC)C(=O)C(Cc2cc(Br)cc(Br)c2)(Cc2cc(Br)cc(Br)c2)C1=O.O=C(O)C(F)(F)F.O=C(O)C(F)(F)F`, in that order: 8 µg/mL, 4 µg/mL, 8 µg/mL, 16 µg/mL and 73 µg/mL.
With `NCCCN1C(=O)N(CCCN)C(=O)C(Cc2ccc(C(F)(F)F)cc2)(Cc2cc(Br)cc(Br)c2)C1=O.O=C(O)C(F)(F)F.O=C(O)C(F)(F)F`, the MIC in data set [1] worked out at 32 µg/mL; in data set [2], 8 µg/mL; in data set [3], 16 µg/mL; in data set [4] it was 32 µg/mL. Further, the concentration for a half-maximal effect (EC50) at 1 h in data set [5] is > 438 µg/mL.
Regarding `CC(C)(C)c1ccc(CC2(Cc3cc(Br)cc(Br)c3)C(=O)N(CCCCN)C(=O)N(CCCCN)C2=O)cc1.O=C(O)C(F)(F)F.O=C(O)C(F)(F)F`, the MIC in data set [1] is 4 µg/mL; in data set [2], 4 µg/mL; in data set [3] it was 8 µg/mL; in data set [4], 8 µg/mL. Also, the EC50 at 1 h in data set [5] turned out to be 82 µg/mL.
For the compound `NCCCCN1C(=O)N(CCCCN)C(=O)C(Cc2cc(Br)cc(Br)c2)(Cc2ccc(Br)c3ccccc23)C1=O.O=C(O)C(F)(F)F.O=C(O)C(F)(F)F`, the minimum inhibitory concentration (MIC) in data set [1] worked out at 4 µg/mL; in data set [2] it was 4 µg/mL; in data set [3] it was 4 µg/mL; in data set [4], 8 µg/mL. The EC50 at 1 h in data set [5] was found to be 47 µg/mL.
